PubChem BioAssay
The source made the active and inactive calls. Unless noted, no stated cut-off is given here; in the data, active means inhibition above about 30%; inactive means the rest.

Tests used:
[1] = SK-BR-3 cell growth inhibitors, pilot screen, 24 h, human (AID 572;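 active means viability at or below 10% of carrier control in both of two separate runs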;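 further: compound exposure lasted between 18 and 24 h rather than exactly 24 h; 100% = carrier-treated control wells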); conditions: SK-BR-3 viability, CellTiter-Glo luminescence, at 10 µM, stronger effect = lower value
[2] = HUVEC growth inhibition – cell-based, human, primary screen (AID 575;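 active means viability at or below 30% in both replicate assays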;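 further: 100% = median of untreated cell wells with 0.1% DMSO on each plate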); conditions: HUVEC proliferation, CellTiter-Glo luminescence, 72 h; at 10 µM; stronger effect = lower value
Method in brief: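 Assay system: Primary human umbilical vein endothelial cells | Quantity: 1250 cells per well | Medium: Supplemented EBM, 2% fetal bovine serum | Detection: CellTiter-Glo luminescence measuring cellular ATP | Read-out: % viability vs DMSO wells | Plate: Collagen-coated 384-well format | Times: 72 h exposure, 37 °C, 5% CO2, 30 min RT equilibration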

[3] = growth inhibitors of H69AR lung tumor, primary screen, human, duplicate replicates (AID 580;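 active means viability at or under a set limit in both replicates, limit being median viability minus 3 SD, cut at about 48% in these data, passing the limit was not always enough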;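 further: 100% = mean luminescence of untreated wells and 0% = no signal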); conditions: H69AR lung tumor cells viability, ATP luminescence, 72 h; at 10 µM; stronger effect = lower value
[4] = reversal of MRP1-mediated doxorubicin resistance, pilot screen, H69AR cells, doxorubicin co-treatment (AID 601;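 active means viability loss from added drug above about 55%, and viability with drug at most 40%, in both replicates, limit read from the data, passing the limit was not always enough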); conditions: CellTiter-Glo, 72 h, at 10 µM; for differential viability (reversal): stronger effect = higher value
[5] = 384-well plate pilot, post-Golgi transport modulator project, inhibition of yeast transport mutant growth (AID 636; in the data active means inhibition above about 31%); conditions: absorbance 615 nm, about 18 h, stronger effect = higher value
[6] = growth suppression of yeast trafficking mutant, preliminary HTS, modulators of trafficking downstream of Golgi apparatus project, 1536-format plate, OD 615 nm (AID 637); conditions: yeast transport mutant growth, absorbance 615 nm, 18 h; stronger effect = higher value
[7] = H69AR cells + 2 uM doxorubicin, measured here: viability with 2 uM doxorubicin, stronger effect = lower value
[8] = H69AR cells, compound alone cytotoxicity

Structure (SMILES)	viability [1]	viability [2]	viability [3]	differential viability (reversal) ([4]; H69AR cells + 2 uM doxorubicin)	viability [4, 7]	viability [4, 8]	inhibition [5]	inhibition [6]
CCCc1cc(=O)[nH]c(SCc2ccccc2)n1	101% (inactive)	106% (inactive)	90.4% (inactive)	8.54% (inactive)	81.9%	90.4%	1.04% (inactive)	-2.46% (inactive)
O=C(COc1ccc(S(=O)(=O)NC2CCCCC2)cc1)NCc1ccccn1	65% (inactive)	102% (inactive)	85.6% (inactive)	-3% (inactive)	88.6%	85.6%	-7.26% (inactive)	2.18% (inactive)
CN(C)CCC(c1ccc(Br)cc1)c1ccccn1 (stereo unspecified)	110% (inactive)	80.3% (inactive)	102% (inactive)	10.6% (inactive)	91.4%	102%	-2.73% (inactive)	-3.5% (inactive)
O=C(NCc1ccco1)c1cc2cc3ccc(Cl)cc3nc2o1	90% (inactive)	21.4% (active)	2.59% (active)	-0.39% (inactive)	2.98%	2.59%	-0.65% (inactive)	0% (inactive)
O=C(NC1CCCCC1NC(=O)c1ccco1)c1ccco1 (stereo unspecified)	93% (inactive)	94.2% (inactive)	90% (inactive)	-4.53% (inactive)	94.5%	90%	0.53% (inactive)	3.27% (inactive)
CC(=O)Nc1cc(NC(C)=O)cc(C(=O)OCC(=O)N2CC(C)OC(C)C2)c1 (stereo unspecified)	94% (inactive)	99.9% (inactive)	102% (inactive)	8.29% (inactive)	94.1%	102%	-6.62% (inactive)	-3.64% (inactive)
c1ccc(OCCCn2nnc(-c3ccncc3)n2)cc1	109% (inactive)	108% (inactive)	95.8% (inactive)	-1.02% (inactive)	96.8%	95.8%	-5.21% (inactive)	4.73% (inactive)
CCN(CC)S(=O)(=O)c1ccc(NC(=O)Cn2cnc3ccccc3c2=O)cc1	87% (inactive)	85.9% (inactive)	93.8% (inactive)	8.02% (inactive)	85.8%	93.8%	0.96% (inactive)	-1.29% (inactive)
Cc1ccccc1Nc1nc(N)nc(CSCc2c(C)noc2C)n1	88% (inactive)	101% (inactive)	96.4% (inactive)	-1.78% (inactive)	98.2%	96.4%	3.51% (inactive)	3.09% (inactive)
CC(C)(C)c1nnc(NC(=O)C2CCN(c3ncccn3)CC2)s1	105% (inactive)	115% (inactive)	101% (inactive)	14.3% (inactive)	86.6%	101%	-4.03% (inactive)	-0.82% (inactive)
CSc1oc(-c2ccccc2)nc1S(=O)(=O)c1ccc(F)cc1	92% (inactive)	73.2% (inactive)	82.6% (inactive)	0.495% (inactive)	82.1%	82.6%	-6.3% (inactive)	-1.61% (inactive)
CC(=O)OC(C)C[N+](C)(C)C (stereo unspecified)	103% (inactive)	86.7% (inactive)	104% (inactive)	14.9% (inactive)	89.3%	104%	-5.97% (inactive)	3.5% (inactive)
CCOC(=O)c1cnc(C(C)(C)C)[nH]c1=O	106% (inactive)	102% (inactive)	95.8% (inactive)	7.84% (inactive)	88%	95.8%	-6.22% (inactive)	-0.91% (inactive)
CS(=O)(=O)N(CC(=O)NCc1ccncc1)Cc1ccc(Cl)cc1	104% (inactive)	101% (inactive)	98.3% (inactive)	0.52% (inactive)	97.8%	98.3%	-8.36% (inactive)	0.81% (inactive)
CCN(CC)CCOC(=O)C1(C2CCCCC2)CCCCC1	114% (inactive)	72.7% (inactive)	86.3% (inactive)	3.1% (inactive)	83.2%	86.3%	-2.6% (inactive)	-3.33% (inactive)
COCCNC(=O)c1snc2ccc(Cl)cc12	89% (inactive)	83.4% (inactive)	102% (inactive)	10.2% (inactive)	91.5%	102%	4.42% (inactive)	4.43% (inactive)
N#CCC(=O)N1CCn2c1nc1ccccc12	99% (inactive)	95% (inactive)	87.7% (inactive)	-0.78% (inactive)	88.5%	87.7%	0.13% (inactive)	0.33% (inactive)
